Published values pooled from the literature.
Compare with care: the assays were run in different laboratories.
Target: Protein kinase C iota type (PRKCI, Homo sapiens, UniProt P41743)
One construct used (P41743 1-596): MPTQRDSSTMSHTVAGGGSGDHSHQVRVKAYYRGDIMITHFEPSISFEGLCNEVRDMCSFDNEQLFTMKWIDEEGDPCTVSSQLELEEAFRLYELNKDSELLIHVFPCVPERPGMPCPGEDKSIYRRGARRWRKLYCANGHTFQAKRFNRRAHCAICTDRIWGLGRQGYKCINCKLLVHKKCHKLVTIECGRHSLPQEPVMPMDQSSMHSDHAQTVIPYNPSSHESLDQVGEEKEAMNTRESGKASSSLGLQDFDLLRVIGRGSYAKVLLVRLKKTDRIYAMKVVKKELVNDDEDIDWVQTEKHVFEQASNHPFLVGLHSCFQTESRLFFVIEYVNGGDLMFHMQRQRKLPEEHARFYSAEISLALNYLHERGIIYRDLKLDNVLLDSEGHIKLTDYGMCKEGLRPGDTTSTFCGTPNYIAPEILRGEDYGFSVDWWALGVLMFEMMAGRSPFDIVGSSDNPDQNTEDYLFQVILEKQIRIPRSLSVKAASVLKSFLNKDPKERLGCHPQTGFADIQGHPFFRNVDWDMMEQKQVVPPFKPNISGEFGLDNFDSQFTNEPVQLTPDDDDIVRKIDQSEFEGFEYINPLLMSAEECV

`COc1cccc(CNC(=O)c2nc3scc(COCc4ccc(C(=O)O)cc4)c3c(=O)[nH]2)c1` gave a remaining binding of 100% (cell-free assay, competition with immobilised ligand; 1 µM).
`O=C(Nc1cnn(-c2csc(C(=O)NC3COC3)c2)c1)Nc1c(F)cccc1Cl` gave a remaining activity of 87.4% (enzyme activity, inhibitor; 5 µM).
`Cc1cc(NC(=O)c2cccc3cc(-c4cccc5[nH]nc(N)c45)ccc23)ccc1F` has an activity vs control of 98% (enzyme activity, inhibitor; 0.1 µM).
For `CO[C@@H](C)c1c(Nc2ccc([C@H](N(C)C(=O)C3CCS(=O)(=O)CC3)C(F)(F)F)cc2)cnc2cc(Cl)nn12`, the remaining binding was 72% (cell-free assay, competition with immobilised ligand; 1 µM).
With `CC(C)(C)c1nc(-c2cccc(NS(=O)(=O)c3c(F)cccc3F)c2F)c(-c2ccnc(N)n2)s1` the remaining activity was 100% (enzyme activity, inhibitor, radiometric; 1 µM).
With `c1ccc(CNc2nc(N3CCOc4ccccc43)nc3c2CCCC3)cc1` the inhibition was -0.4% (target engagement in cells, inhibitor, chemoproteomics; 20 mM).
`Cc1cnc(NC2CCOCC2)nc1-n1cnc(C(=O)NC(CN)c2cc(F)cc(Cl)c2)c1` (stereo not drawn) gave a remaining activity of 106% (enzyme activity, inhibitor, radiometric; 1 µM).
The remaining binding of `Cc1cc(NC(=O)c2cccc(S(F)(F)(F)(F)F)c2)cc(-n2ccn3nc(-c4cccnc4)cc23)c1` is reported as 80.4% (cell-free assay, competition with immobilised ligand; 1 µM).
For `O=C1Nc2ccc(Cl)cc2C1=Cc1cc(Cl)c(O)c(Cl)c1`, the remaining signal was 94.1% (cell-free assay; 0.5 µM).
With `CCN(CC)CCNC(=O)c1c(C)[nH]c(/C=C2\C(=O)Nc3ccc(F)cc32)c1C` the inhibition was 1% (enzyme activity, inhibitor; 10 µM).
For `COc1cc(Cl)c(C(=O)N[C@@H](CN[C@H]2CC[C@@H](N)CC2)Cc2ccc(C#N)cc2)cc1-c1ccc(CN[C@H](C)c2ccc(C)cc2)o1`, the remaining activity was 96% (enzyme activity, inhibitor; 1 µM).
The inhibition of `CCCS(=O)(=O)Nc1ccc(F)c(C(=O)c2c[nH]c3ncc(-c4ccc(Cl)cc4)cc23)c1F` is reported as < 10% (enzyme activity, inhibitor; 1 µM).
The remaining activity of `CCCOc1ccc(OC)c(F)c1C(=O)c1ccc(C(=O)N[C@@H]2CNC[C@H]2NC(=O)c2ccc3[nH]ncc3c2)cc1` is reported as 89% (enzyme activity, inhibitor; 10 µM).
With `Nc1c(C(=O)NCc2ccc(C(=O)NCCCC3CCCCC3)cc2)cnn1-c1ccccc1` the remaining binding was 97% (cell-free assay, competition with immobilised ligand; 0.1 µM).
For `Cc1sc(C(=O)NC2COC2)cc1-n1cc(NC(=O)Nc2c(F)cccc2Cl)cn1`, the remaining activity was 90.8% (enzyme activity, inhibitor; 10 µM).
`CC(C)c1ccc(NC(=O)c2cccs2)c(-c2nc3ccccc3[nH]c2=O)c1` gave an activity vs control of 94% (enzyme activity, inhibitor; 1 µM).
`CNCc1ccc(-c2cc(-c3nc(-c4ccc(S(=O)(=O)C(C)C)cc4)cnc3N)on2)cc1` has an inhibition of 1% (enzyme activity, inhibitor; 2 µM).
`N[C@@H]1CCN(c2nccc(-c3cnn4ncccc34)n2)C1` gave a remaining binding of 33% (binding; 1 µM).
The remaining signal of `O=C1NC(=O)c2cc(Nc3ccc(F)cc3)c(Nc3ccc(F)cc3)cc21` is reported as 89% (cell-free assay; 0.5 µM).
The remaining binding of `Cn1nc(C(=O)NCc2ccc(C(=O)O)cc2)cc1-c1ccc2[nH]ccc2c1` is reported as 80% (cell-free assay, competition with immobilised ligand; 0.1 µM).
For `COc1cc2ncnc(Nc3ccc(Oc4ccccc4)cc3C)c2cc1OC`, the inhibition was 3% (enzyme activity, inhibitor; 1 µM).
`O=C(NC[C@@H]1[C@H]2CN(C(=O)OCc3cc(C(F)(F)F)cc(C(F)(F)F)c3)C[C@@H]12)c1ccc2[nH]nnc2c1` gave a remaining binding of 98% (cell-free assay, competition with immobilised ligand; 1 µM).
The remaining activity of `CC(C)(O)[C@H]1CC[C@H](Nc2ccc3ncc(-c4cccc(C(F)(F)F)c4)n3n2)CC1` is reported as 128% (enzyme activity, inhibitor; 1 µM).
`Cc1c[nH]c2nccc(Oc3c(F)cc(Nc4cc(Cl)nc(N)n4)cc3F)c12` gave a remaining binding of 100% (cell-free assay, competition with immobilised ligand; 0.1 µM).
`CN(C)C1CCN(CC#Cc2nn(C3CCCC3)c3nc(NCc4ccccc4)ncc23)C1` (stereo not drawn) gave an inhibition of 6% (enzyme activity, inhibitor, FRET; 10 µM).
`C[C@@H]1CN(c2cc(-c3nn(C)c4ccc(OC5(C)CC5)cc34)ncn2)C[C@H](C)O1` gave a remaining binding of 100% (cell-free assay, competition with immobilised ligand; 1 µM).
`Cc1ccc(C(=O)NCc2ccsc2)cc1C#Cc1cn(C(C)C)c2ncnc(N)c12` gave an activity vs control of 96% (enzyme activity, inhibitor; 1 µM).
